Test results as given in ChEMBL document CHEMBL3779892, “Increasing the binding affinity of VEGFR-2 inhibitors by extending their hydrophobic interaction with the active site: Design, synthesis and biological evaluation of 1-substituted-4-(4-methoxybenzyl)phthalazine derivatives” (Eur J Med Chem, 2016).

How the values were obtained:
Assay type in all cases: functional
MDA-MB-468 = test: Growth inhibition of human MDA-MB-468 cells at 10 uM after 48 hrs by sulforhodamine B assay; details: MDA-MB-468, 48 h, read-out: GI
Procedure, shortened: (§1)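 Run at NCI on the 60-line panel. Cells grown in RPMI 1640 with 5% FBS and 2 mM L-glutamine, plated at 5000–40,000 cells/well by doubling time, and held 24 h at 37 °C before dosing. Drug (DMSO stock) given at a single final 10 µM in triplicate wells for 48 h. Adherent cells fixed with cold TCA (10% final), suspension cells with 16% TCA. SRB stain read at 515 nm. Percent growth from Tz, C and Ti.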

[1] = Growth inhibition of human RPMI8226 cells at 10 uM after 48 hrs by sulforhodamine B assay; details: RPMI-8226, 48 h, read-out: GI; procedure, shortened: as §1
SR = test: Growth inhibition of human SR cells at 10 uM after 48 hrs by sulforhodamine B assay; details: read-out: GI
Procedure, shortened: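 NCI-60 screen. Cells were grown in RPMI 1640 with 5% FBS and 2 mM L-glutamine, plated at 5000–40,000 cells/well and held 24 h at 37 °C, 5% CO2. Single 10 µM final dose from DMSO stock, triplicate wells, 48 h. Settled cells were fixed with 80% TCA (16% final) and stained with 0.4% SRB. Dye was solubilized in 10 mM Tris and read at 515 nm. Growth was calculated against time-zero and untreated wells.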

A549 = test: Growth inhibition of human A549 cells at 10 uM after 48 hrs by sulforhodamine B assay; details: A549, 48 h, read-out: GI; procedure, shortened: as §1
[2] = Growth inhibition of human HOP62 cells at 10 uM after 48 hrs by sulforhodamine B assay; details: HOP-62, 48 h, read-out: GI; procedure, shortened: as §1
[3] = Growth inhibition of human HOP92 cells at 10 uM after 48 hrs by sulforhodamine B assay; details: HOP-92, 48 h, read-out: GI; procedure, shortened: as §1
NCI-H226 = test: Growth inhibition of human NCI-H226 cells at 10 uM after 48 hrs by sulforhodamine B assay; details: NCI-H226, 48 h, read-out: GI; procedure, shortened: as §1
NCI-H23 = test: Growth inhibition of human NCI-H23 cells at 10 uM after 48 hrs by sulforhodamine B assay; details: NCI-H23, 48 h, read-out: GI; procedure, shortened: as §1
NCI-H322M = test: Growth inhibition of human NCI-H322M cells at 10 uM after 48 hrs by sulforhodamine B assay; details: read-out: GI; procedure, shortened: as §1
NCI-H522 = test: Growth inhibition of human NCI-H522 cells at 10 uM after 48 hrs by sulforhodamine B assay; details: NCI-H522, 48 h, read-out: GI; procedure, shortened: as §1
[4] = Growth inhibition of human HCC2998 cells at 10 uM after 48 hrs by sulforhodamine B assay; details: HCC 2998, 48 h, read-out: GI; procedure, shortened: as §1
[5] = Growth inhibition of human HCT116 cells at 10 uM after 48 hrs by sulforhodamine B assay; details: HCT-116, 48 h, read-out: GI; procedure, shortened: as §1
[6] = Growth inhibition of human HCT15 cells at 10 uM after 48 hrs by sulforhodamine B assay; details: HCT-15, 48 h, read-out: GI; procedure, shortened: as §1
KM12 = test: Growth inhibition of human KM12 cells at 10 uM after 48 hrs by sulforhodamine B assay; details: KM12, 48 h, read-out: GI; procedure, shortened: as §1
[7] = Growth inhibition of human SW620 cells at 10 uM after 48 hrs by sulforhodamine B assay; details: SW-620, 48 h, read-out: GI
Procedure, shortened: (§2)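 NCI-60 panel, adherent cells grown in RPMI 1640 with 5% FBS and 2 mM L-glutamine, plated at 5000–40,000 cells/well and preincubated 24 h at 37 °C, 5% CO2. 10 µM final compound from DMSO stock, triplicate wells, 48 h. Fixed with cold TCA (10% final, 60 min, 4 °C) and stained with 0.4% SRB. Absorbance read at 515 nm; growth calculated against time-zero and control wells.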

[8] = Growth inhibition of human SF268 cells at 10 uM after 48 hrs by sulforhodamine B assay; details: SF-268, 48 h, read-out: GI; procedure, shortened: as §1
[9] = Growth inhibition of human SF295 cells at 10 uM after 48 hrs by sulforhodamine B assay; details: SF-295, 48 h, read-out: GI; procedure, shortened: as §1
[10] = Growth inhibition of human SF539 cells at 10 uM after 48 hrs by sulforhodamine B assay; details: SF-539, 48 h, read-out: GI; procedure, shortened: as §1
[11] = Growth inhibition of human SNB75 cells at 10 uM after 48 hrs by sulforhodamine B assay; details: SNB-75, 48 h, read-out: GI; procedure, shortened: as §1
[12] = Growth inhibition of human LOXIMVI cells at 10 uM after 48 hrs by sulforhodamine B assay; details: LOX IMVI, read-out: GI; procedure, shortened: as §1
M14 = test: Growth inhibition of human M14 cells at 10 uM after 48 hrs by sulforhodamine B assay; details: M14, 48 h, read-out: GI; procedure, shortened: as §1
MDA-MB-435 = test: Growth inhibition of human MDA-MB-435 cells at 10 uM after 48 hrs by sulforhodamine B assay; details: MDA-MB-435, 48 h, read-out: GI; procedure, shortened: as §1
SK-MEL-28 = test: Growth inhibition of human SK-MEL-28 cells at 10 uM after 48 hrs by sulforhodamine B assay; details: SK-MEL-28, 48 h, read-out: GI; procedure, shortened: as §1
SK-MEL-5 = test: Growth inhibition of human SK-MEL-5 cells at 10 uM after 48 hrs by sulforhodamine B assay; details: SK-MEL-5, 48 h, read-out: GI; procedure, shortened: as §1
[13] = Growth inhibition of human UACC257 cells at 10 uM after 48 hrs by sulforhodamine B assay; details: UACC-257, 48 h, read-out: GI; procedure, shortened: as §2
[14] = Growth inhibition of human UACC62 cells at 10 uM after 48 hrs by sulforhodamine B assay; details: UACC-62, 48 h, read-out: GI; procedure, shortened: as §2
[15] = Growth inhibition of human OVCAR5 cells at 10 uM after 48 hrs by sulforhodamine B assay; details: OVCAR-5, 48 h, read-out: GI; procedure, shortened: as §1
[16] = Growth inhibition of human NCI-ADR-RES cells at 10 uM after 48 hrs by sulforhodamine B assay; details: read-out: GI; procedure, shortened: as §1
ACHN = test: Growth inhibition of human ACHN cells at 10 uM after 48 hrs by sulforhodamine B assay; details: read-out: GI; procedure, shortened: as §1
[17] = Growth inhibition of human Caki1 cells at 10 uM after 48 hrs by sulforhodamine B assay; details: CAKI-1, 48 h, read-out: GI; procedure, shortened: as §1
[18] = Growth inhibition of human RXF393 cells at 10 uM after 48 hrs by sulforhodamine B assay; details: RXF 393, 48 h, read-out: GI; procedure, shortened: as §1
[19] = Growth inhibition of human PC3 cells at 10 uM after 48 hrs by sulforhodamine B assay; details: PC-3, 48 h, read-out: GI; procedure, shortened: as §1
[20] = Growth inhibition of human DU145 cells at 10 uM after 48 hrs by sulforhodamine B assay; details: DU-145, 48 h, read-out: GI; procedure, shortened: as §1
[21] = Growth inhibition of human Hs 578T cells at 10 uM after 48 hrs by sulforhodamine B assay; details: read-out: GI; procedure, shortened: as §1

Q: With `COc1ccc(Cc2nnc(Nc3ccc(NC(=O)Nc4cccc(OC)c4)cc3)c3ccccc23)cc1` as the compound, how does the inhibition of growth at 10 µM (MDA-MB-468) read?
A: < 30%

Q: What about the inhibition of growth at 10 µM [1] of the same compound?
A: 43%

Q: And the inhibition of growth at 10 µM (SR)?
A: < 30%

Q: What about the inhibition of growth at 10 µM (A549) of the same compound?
A: < 30%

Q: And the inhibition of growth at 10 µM [2]?
A: < 30%

Q: And the inhibition of growth at 10 µM [3]?
A: < 30%

Q: What about the inhibition of growth at 10 µM (NCI-H226) of the same compound?
A: < 30%

Q: What about the inhibition of growth at 10 µM (NCI-H23) of the same compound?
A: < 30%

Q: What about the inhibition of growth at 10 µM (NCI-H322M) of the same compound?
A: < 30%

Q: And the inhibition of growth at 10 µM (NCI-H522)?
A: < 30%

Q: And the inhibition of growth at 10 µM [4]?
A: < 30%

Q: What about the inhibition of growth at 10 µM [5] of the same compound?
A: < 30%

Q: What about the inhibition of growth at 10 µM [6] of the same compound?
A: < 30%

Q: What about the inhibition of growth at 10 µM (KM12) of the same compound?
A: < 30%

Q: And the inhibition of growth at 10 µM [7]?
A: < 30%

Q: What about the inhibition of growth at 10 µM [8] of the same compound?
A: < 30%

Q: What about the inhibition of growth at 10 µM [9] of the same compound?
A: < 30%

Q: What about the inhibition of growth at 10 µM [10] of the same compound?
A: 35%

Q: What about the inhibition of growth at 10 µM [11] of the same compound?
A: < 30%

Q: And the inhibition of growth at 10 µM [12]?
A: < 30%

Q: And the inhibition of growth at 10 µM (M14)?
A: < 30%

Q: And the inhibition of growth at 10 µM (MDA-MB-435)?
A: < 30%

Q: And the inhibition of growth at 10 µM (SK-MEL-28)?
A: < 30%

Q: What about the inhibition of growth at 10 µM (SK-MEL-5) of the same compound?
A: < 30%

Q: What about the inhibition of growth at 10 µM [13] of the same compound?
A: < 30%

Q: And the inhibition of growth at 10 µM [14]?
A: < 30%

Q: And the inhibition of growth at 10 µM [15]?
A: < 30%

Q: And the inhibition of growth at 10 µM [16]?
A: < 30%

Q: What about the inhibition of growth at 10 µM (ACHN) of the same compound?
A: < 30%

Q: What about the inhibition of growth at 10 µM [17] of the same compound?
A: < 30%

Q: And the inhibition of growth at 10 µM [18]?
A: 50%

Q: And the inhibition of growth at 10 µM [19]?
A: < 30%

Q: And the inhibition of growth at 10 µM [20]?
A: < 30%

Q: What about the inhibition of growth at 10 µM [21] of the same compound?
A: 50%
